From ChEMBL document CHEMBL1124257, “An examination of O-2-isocephems as orally absorbable antibiotics” (J Med Chem, 1988)
Values after ≈ are worked out from the molar mass of the structure shown.

System: Mus musculus
Assay: Area under curve(AUC) was measured in mice after oral administration.
Type: ADME, organism-based
Parameters: concentration or dose not given beside the values; unit not given here
Conditions: in vivo
How it was run: (§1)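 Male Swiss-Webster mice (20 ± 2 g) were given a single 50 mg/kg oral dose by gavage. Blood concentrations and urine levels were measured by microbiological assay, and urinary recovery was taken over 0–6 h.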
For `C/C=C\C1=C(C(=O)O)N2C(=O)[C@@H](NC(=O)[C@H](N)c3ccc(O)cc3)[C@H]2CO1` (relative stereo), the AUC was 23.
`C/C=C/C1=C(C(=O)O)N2C(=O)[C@@H](NC(=O)[C@H](N)c3ccc(O)cc3)[C@H]2CO1` (relative stereo) showed an AUC of 30.

System: not listed separately
Assay: Cmax was measured in mice after an oral dose of 50 mg/kg.
Type: ADME, organism-based
Parameters: dose 50 mg/kg, route oral
Conditions: mouse, in vivo
How it was run: as §1
Work on `C/C=C\C1=C(C(=O)O)N2C(=O)[C@@H](NC(=O)[C@H](N)c3ccc(O)cc3)[C@H]2CO1` (relative stereo) yielded a Cmax of 15000 ng/mL.
Work on `C/C=C/C1=C(C(=O)O)N2C(=O)[C@@H](NC(=O)[C@H](N)c3ccc(O)cc3)[C@H]2CO1` (relative stereo) yielded a Cmax of 11000 ng/mL.

Species: Mus musculus
Assay: Percentage of dose recovered after 0-6 hr in the urine of mice was measured.
Type: ADME, organism-based
Conditions: in vivo
How it was run: as §1
For `C/C=C\C1=C(C(=O)O)N2C(=O)[C@@H](NC(=O)[C@H](N)c3ccc(O)cc3)[C@H]2CO1` (relative stereo), the “Urinary recovery (% of dose, 0-6 h)” value was 25%.
With `C/C=C/C1=C(C(=O)O)N2C(=O)[C@@H](NC(=O)[C@H](N)c3ccc(O)cc3)[C@H]2CO1` (relative stereo) the “Urinary recovery (% of dose, 0-6 h)” value was 5%.

System: not listed separately
Assay: Half life was measured.
Type: ADME
Conditions: not given
How it was run: as §1
In the case of `C/C=C\C1=C(C(=O)O)N2C(=O)[C@@H](NC(=O)[C@H](N)c3ccc(O)cc3)[C@H]2CO1` (relative stereo), the half-life is reported as 0.867 h.
`C/C=C/C1=C(C(=O)O)N2C(=O)[C@@H](NC(=O)[C@H](N)c3ccc(O)cc3)[C@H]2CO1` (relative stereo) gave a half-life of 1.83 h.

System: Escherichia coli
Assay: Minimum inhibitory concentration (MIC) against Escherichia coli by 2-fold microdilution technique.
Type: functional
Conditions: Escherichia coli; read-out: MIC
How it was run: (§2)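 For each organism, an overnight culture was grown in Mueller-Hinton broth at 37 °C. Twofold microtiter dilutions in Nutrient Broth covered 0.005–125 µg/mL. Each well received about 10^4 organisms, and plates were incubated 18 h at 37 °C. MIC was the lowest concentration giving no visible growth.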
Work on `C/C=C\C1=C(C(=O)O)N2C(=O)[C@@H](NC(=O)[C@H](N)c3ccc(O)cc3)[C@H]2CO1` (relative stereo) yielded an MIC of 2 µg/mL (≈ 5.36 µM).
For `C/C=C/C1=C(C(=O)O)N2C(=O)[C@@H](NC(=O)[C@H](N)c3ccc(O)cc3)[C@H]2CO1` (relative stereo), the MIC was 2 µg/mL (≈ 5.36 µM).

System: Escherichia coli
Assay: Minimum inhibitory concentration (MIC) […] against Escherichia coli.
Type: functional
Conditions: Escherichia coli; read-out: MIC
How it was run: as §2
For `C/C=C\C1=C(C(=O)O)N2C(=O)[C@@H](NC(=O)[C@H](N)c3ccc(O)cc3)[C@H]2CO1` (relative stereo), the MIC was 2 µg/mL (≈ 5.36 µM).
With `C/C=C/C1=C(C(=O)O)N2C(=O)[C@@H](NC(=O)[C@H](N)c3ccc(O)cc3)[C@H]2CO1` (relative stereo) the MIC was 2 µg/mL (≈ 5.36 µM).

System: Haemophilus influenzae
Assay: Minimum inhibitory concentration (MIC) against Haemophilus influenzae by 2-fold microdilution technique.
Type: functional
Conditions: Haemophilus influenzae; read-out: MIC
How it was run: as §2
Compound `C/C=C\C1=C(C(=O)O)N2C(=O)[C@@H](NC(=O)[C@H](N)c3ccc(O)cc3)[C@H]2CO1` (relative stereo) has an MIC of 2 µg/mL (≈ 5.36 µM).
Work on `C/C=C/C1=C(C(=O)O)N2C(=O)[C@@H](NC(=O)[C@H](N)c3ccc(O)cc3)[C@H]2CO1` (relative stereo) yielded an MIC of 2 µg/mL (≈ 5.36 µM).

System: Klebsiella pneumoniae
Assay: Minimum inhibitory concentration (MIC) against Klebsiella pneumoniae by 2-fold microdilution technique.
Type: functional
Conditions: Klebsiella pneumoniae; read-out: MIC
How it was run: as §2
For `C/C=C\C1=C(C(=O)O)N2C(=O)[C@@H](NC(=O)[C@H](N)c3ccc(O)cc3)[C@H]2CO1` (relative stereo), the MIC was 16 µg/mL (≈ 42.9 µM).
Compound `C/C=C/C1=C(C(=O)O)N2C(=O)[C@@H](NC(=O)[C@H](N)c3ccc(O)cc3)[C@H]2CO1` (relative stereo) has an MIC of 8 µg/mL (≈ 21.4 µM).

System: Escherichia coli
Assay: Protective dose (PD50) against Escherichia coli infected mice
Type: functional
Conditions: read-out: PD50
How it was run: (§3)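 Male Swiss-Webster mice (20 ± 2 g) were challenged intraperitoneally with enough bacteria to kill untreated controls within 72 h. Drug was given orally by gavage twice: at 0 and 2 h after E. coli challenge, or at 1 and 3.5 h after S. pneumoniae challenge. PD50 is the dose in mg/kg per dose that protects 50% of animals.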
In the case of `C/C=C\C1=C(C(=O)O)N2C(=O)[C@@H](NC(=O)[C@H](N)c3ccc(O)cc3)[C@H]2CO1` (relative stereo), the ED50 is reported as 19 mg/kg.
`C/C=C/C1=C(C(=O)O)N2C(=O)[C@@H](NC(=O)[C@H](N)c3ccc(O)cc3)[C@H]2CO1` (relative stereo) gave an ED50 of over 50 mg/kg.

System: Streptococcus pneumoniae
Assay: Protective dose (PD50) against Streptococcus pneumoniae infected mice
Type: functional
Conditions: Streptococcus pneumoniae; read-out: PD50
How it was run: as §3
With `C/C=C\C1=C(C(=O)O)N2C(=O)[C@@H](NC(=O)[C@H](N)c3ccc(O)cc3)[C@H]2CO1` (relative stereo) the ED50 was 0.3 mg/kg.
Work on `C/C=C/C1=C(C(=O)O)N2C(=O)[C@@H](NC(=O)[C@H](N)c3ccc(O)cc3)[C@H]2CO1` (relative stereo) yielded an ED50 of 1.8 mg/kg.

System: Proteus mirabilis
Assay: Minimum inhibitory concentration (MIC) against Proteus mirabilis by 2-fold microdilution technique.
Type: functional
Conditions: Proteus mirabilis; read-out: MIC
How it was run: as §2
For `C/C=C\C1=C(C(=O)O)N2C(=O)[C@@H](NC(=O)[C@H](N)c3ccc(O)cc3)[C@H]2CO1` (relative stereo), the MIC was 1 µg/mL (≈ 2.68 µM).
With `C/C=C/C1=C(C(=O)O)N2C(=O)[C@@H](NC(=O)[C@H](N)c3ccc(O)cc3)[C@H]2CO1` (relative stereo) the MIC was 0.5 µg/mL (≈ 1.34 µM).

System: Streptococcus pneumoniae
Assay: Minimum inhibitory concentration (MIC) against Streptococcus pneumoniae by 2-fold microdilution technique
Type: functional
Conditions: Streptococcus pneumoniae; read-out: MIC
How it was run: as §2
Work on `C/C=C\C1=C(C(=O)O)N2C(=O)[C@@H](NC(=O)[C@H](N)c3ccc(O)cc3)[C@H]2CO1` (relative stereo) yielded an MIC of 0.03 µg/mL (≈ 0.0804 µM).
`C/C=C/C1=C(C(=O)O)N2C(=O)[C@@H](NC(=O)[C@H](N)c3ccc(O)cc3)[C@H]2CO1` (relative stereo) showed an MIC of 0.03 µg/mL (≈ 0.0804 µM).

System: Streptococcus pneumoniae
Assay: Minimum inhibitory concentration (MIC) […] against Streptococcus pneumoniae.
Type: functional
Conditions: Streptococcus pneumoniae; read-out: MIC
How it was run: as §2
Compound `C/C=C\C1=C(C(=O)O)N2C(=O)[C@@H](NC(=O)[C@H](N)c3ccc(O)cc3)[C@H]2CO1` (relative stereo) has an MIC of 0.03 µg/mL (≈ 0.0804 µM).
In the case of `C/C=C/C1=C(C(=O)O)N2C(=O)[C@@H](NC(=O)[C@H](N)c3ccc(O)cc3)[C@H]2CO1` (relative stereo), the MIC is reported as 0.03 µg/mL (≈ 0.0804 µM).

System: Enterococcus faecalis
Assay: Minimum inhibitory concentration (MIC) against Streptococcus faecalis by 2-fold microdilution technique.
Type: functional
Conditions: Enterococcus faecalis; read-out: MIC
How it was run: as §2
`C/C=C\C1=C(C(=O)O)N2C(=O)[C@@H](NC(=O)[C@H](N)c3ccc(O)cc3)[C@H]2CO1` (relative stereo) showed an MIC of 1 µg/mL (≈ 2.68 µM).
`C/C=C/C1=C(C(=O)O)N2C(=O)[C@@H](NC(=O)[C@H](N)c3ccc(O)cc3)[C@H]2CO1` (relative stereo) showed an MIC of 1 µg/mL (≈ 2.68 µM).

System: Streptococcus pyogenes
Assay: Minimum inhibitory concentration (MIC) against Streptococcus pyogenes by 2-fold microdilution technique
Type: functional
Conditions: Streptococcus pyogenes; read-out: MIC
How it was run: as §2
For `C/C=C\C1=C(C(=O)O)N2C(=O)[C@@H](NC(=O)[C@H](N)c3ccc(O)cc3)[C@H]2CO1` (relative stereo), the MIC was 0.016 µg/mL (≈ 0.0429 µM).
In the case of `C/C=C/C1=C(C(=O)O)N2C(=O)[C@@H](NC(=O)[C@H](N)c3ccc(O)cc3)[C@H]2CO1` (relative stereo), the MIC is reported as 0.016 µg/mL (≈ 0.0429 µM).

System: Staphylococcus aureus
Assay: Minimum inhibitory concentration (MIC) against Staphylococcus aureus by 2-fold microdilution technique.
Type: functional
Conditions: Staphylococcus aureus; read-out: MIC
How it was run: as §2
In the case of `C/C=C\C1=C(C(=O)O)N2C(=O)[C@@H](NC(=O)[C@H](N)c3ccc(O)cc3)[C@H]2CO1` (relative stereo), the MIC is reported as 0.25 µg/mL (≈ 0.67 µM).
In the case of `C/C=C/C1=C(C(=O)O)N2C(=O)[C@@H](NC(=O)[C@H](N)c3ccc(O)cc3)[C@H]2CO1` (relative stereo), the MIC is reported as 0.25 µg/mL (≈ 0.67 µM).
